Measurements reported in ChEMBL document CHEMBL2046315, “Design, synthesis and structure-activity relationships of 5-alkylaminolquinolines as a novel series of CRF1 receptor antagonists” (Bioorg Med Chem Lett, 2012).

Assays:
[1] = molecular target: T1, Corticotropin-releasing factor receptor 1 (Homo sapiens, UniProt P34998); assay: Displacement of [125I]-CRF from human CRF1 receptor expressed in HEK293 cells after 2 hrs by scintillation proximity assay; assay type: cell-based
T1 sequence (P34998 whole entry): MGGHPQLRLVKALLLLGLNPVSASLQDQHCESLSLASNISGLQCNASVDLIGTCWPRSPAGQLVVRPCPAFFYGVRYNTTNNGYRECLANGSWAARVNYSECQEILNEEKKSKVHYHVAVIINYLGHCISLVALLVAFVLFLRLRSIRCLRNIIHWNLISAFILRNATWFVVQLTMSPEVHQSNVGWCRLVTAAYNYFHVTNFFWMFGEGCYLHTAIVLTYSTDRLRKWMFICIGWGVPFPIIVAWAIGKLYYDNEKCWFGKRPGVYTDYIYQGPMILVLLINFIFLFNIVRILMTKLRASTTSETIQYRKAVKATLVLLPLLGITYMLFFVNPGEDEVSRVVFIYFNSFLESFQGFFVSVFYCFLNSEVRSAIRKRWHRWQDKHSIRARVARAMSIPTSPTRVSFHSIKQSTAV
Procedure, shortened: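 Membranes (5 µg/well) with WGA-coated SPA beads and 0.1 nM [125I]-human/rat CRF. Assay buffer is phosphate-buffered saline with 10 mM MgCl2, 2 mM EGTA, 1.5% BSA and protease inhibitors, pH 7.0. Nonspecific binding defined with 0.4 µM sauvagine. Incubated over 2 h at room temperature and counted after centrifugation. Specific binding expressed as % of total; IC50 from concentration-response curve.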

[2] = molecular target: T1, Corticotropin-releasing factor receptor 1; assay: Antagonist activity at human CRF1 receptor expressed in HEK293 cells assessed as inhibition of CRF-stimulated intracellular cAMP accumulation preincubated for 30 mins measured after 30 mins by enzyme immunoassay; assay type: functional, cell-based
Procedure, shortened: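 Cells seeded at 5 × 10^4/well in DMEM with 0.1% FBS and 1 mM IBMX, pre-incubated 30 min, then test compound added for 30 min at 37 °C. Stimulation with 1 nM human/rat CRF for 30 min at 37 °C, followed by cell lysis. cAMP measured by EIA, basal (no CRF) subtracted, expressed as % of total production. IC50 from concentration-response curve.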

Compound | IC50 [1] | IC50 [2]
CCN(c1cccc2nc(Oc3c(OC)cc(COC)cc3OC)c(C)cc12)C1CCOCC1 | 323 nM | 
COCc1cc(OC)c(Oc2nc3cccc(NC4CCCCC4)c3cc2C)c(OC)c1 | > 1000 nM | 
Cc1cc(C)c(Nc2nc3cccc(N(CC4CCOCC4)CC4CC4)c3cc2C)c(C)c1 | 742 nM | 
CCCN(CCC)c1cccc2nc(Nc3c(OC)cc(COC)cc3OC)c(C)cc12 | 472 nM | 
CCCN(CCC)c1cccc2nc(Oc3c(OC)cc(COC)cc3OC)c(C)cc12 | 138 nM | 163 nM
CCCN(CCC)c1cccc2nc(Nc3c(C)cc(C)cc3C)c(C)nc12 | 155 nM | 563 nM
Cc1cc(C)c(Nc2nc3cccc(N(CC4CC4)CC4CC4)c3cc2C)c(C)c1 | 75 nM | 
CCN(CC1CCOCC1)c1cccc2nc(Oc3c(OC)cc(COC)cc3OC)c(C)cc12 | 646 nM | 
CCCC(CCC)Nc1cccc2nc(Nc3c(C)cc(C)cc3C)c(C)nc12 | 197 nM | 

Now from value to compound:

IC50 [1] | IC50 [2] | Compound
70 nM | 167 nM | CCN(CC)c1cccc2nc(Oc3c(OC)cc(COC)cc3OC)c(C)cc12
> 1000 nM |  | CCN(Cc1ccncc1)c1cccc2nc(Oc3c(OC)cc(COC)cc3OC)c(C)cc12
79 nM |  | CCCN(CCC)c1cccc2nc(Oc3c(C)cc(C)cc3C)c(C)cc12
88 nM | 372 nM | CCCN(CCC)c1cccc2nc(Nc3c(C)cc(C)cc3C)c(C)cc12
672 nM |  | CCCN(CCC)c1cccc2nc(Nc3c(C)cc(C)cc3C)c(=O)n(C)c12
762 nM |  | COCc1cc(OC)c(Oc2nc3cccc(N(CC4CCOCC4)CC4CC4)c3cc2C)c(OC)c1
90 nM | 255 nM | Cc1cc(C)c(Nc2nc3cccc(N(CC4CC4)C4CCOCC4)c3cc2C)c(C)c1
> 1000 nM |  | CCC(CC)Nc1cccc2nc(Oc3c(OC)cc(COC)cc3OC)c(C)cc12
> 1000 nM |  | CCCN(CCC)c1cccc2nc(N(C)c3c(C)cc(C)cc3C)c(=O)n(C)c12
> 1000 nM |  | CCCN(CCC)c1cccc2nc(Nc3c(OC)cc(OC)cc3OC)c(C)cc12
100 nM | 469 nM | CCCN(CCC)c1cccc2nc(Nc3c(C)cc(C)cc3C)c(=O)[nH]c12
157 nM |  | COCc1cc(OC)c(Oc2nc3cccc(N(CC4CC4)C4CCOCC4)c3cc2C)c(OC)c1
